Rows were chosen to be rich in hits. Some 0.4% of all compounds tested hit in one or more screens of this group.
PDI turbidity = inhibitors of human PDI, primary screen, biochemical, turbidity, single point, plate reader | Protein disulfide-isomerase (Homo sapiens), P07237 | PDI insulin aggregation turbidity, A650, 90 min | inhibition, % at 10 µM | 350,000 compounds, 0.052% hits | AID 588391, 2011;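 active = mean inhibition across replicates of 30% or more, whatever share of single replicates reach that level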
Target sequence (P07237 whole entry, looked up): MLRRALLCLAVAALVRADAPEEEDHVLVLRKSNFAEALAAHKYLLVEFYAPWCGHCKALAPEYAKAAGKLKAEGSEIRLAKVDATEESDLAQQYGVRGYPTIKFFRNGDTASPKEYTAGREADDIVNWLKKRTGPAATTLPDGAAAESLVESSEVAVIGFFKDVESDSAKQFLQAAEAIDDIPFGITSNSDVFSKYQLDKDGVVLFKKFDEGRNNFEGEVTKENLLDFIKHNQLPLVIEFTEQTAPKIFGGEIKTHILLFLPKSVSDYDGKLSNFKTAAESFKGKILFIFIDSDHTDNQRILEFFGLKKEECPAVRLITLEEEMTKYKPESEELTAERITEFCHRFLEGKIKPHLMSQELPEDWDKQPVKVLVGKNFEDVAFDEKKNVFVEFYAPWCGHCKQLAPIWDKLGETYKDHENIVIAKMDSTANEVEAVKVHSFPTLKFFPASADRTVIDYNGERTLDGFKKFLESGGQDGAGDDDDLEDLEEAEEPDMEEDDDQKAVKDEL
Tb MetRS inh = T. brucei MetRS inhibitors, primary screen, biochemical, luminescence. purified T. brucei MetRS, ATP depletion, Kinase-Glo luminescence. inhibition, % at 11.9 µM. 360,000 compounds, 0.4% hits. AID 624268, 2012;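 active = inhibition above a per-plate cutoff of the control wells' mean inhibition plus 3 SD, cut at about 5.5% in these data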;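 also: 0% = DMSO wells median and 100% = median of wells with control inhibitor compound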
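System: purified T. brucei MetRS enzyme / Detection: Kinase-Glo luciferase luminescence reporting remaining unconsumed ATP / Medium: HEPES buffer with MgCl2, KCl, DTT, spermine, BSA, pyrophosphatase / Replication: singlicate, one well per compound / Evaluation: percent inhibition relative to median high and low control wells / Schedule: 2 h aminoacylation at 25 °C after 15 min preincubation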
ERp5 inh = inhibitors of ERp5-driven insulin aggregation, primary screen, biochemical, turbidity, absorbance 650 nm, single point. Protein disulfide-isomerase A6 (Homo sapiens), Q15084. 90 min. inhibition, % at 9.99 µM. 350,000 compounds, 0.05% hits;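 active = mean replicate inhibition above about 25%, with every replicate also reaching it, limit read from the data, passing the limit was not always enough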
TbMetRS confirm = T. brucei MetRS inhibitors, confirmation, biochemical, luminescence | shares compounds with Tb MetRS inh | T. brucei MetRS enzyme, luminescence (ATP depletion) | inhibition, % at 11.9 µM | 1,400 compounds, 93% hits; in the data active = inhibition above about 7%
Jurkat cytotox = Jurkat T cell cytotoxicity, cytotoxicity control for T. brucei MetRS inhibitor project, luminescence, high throughput. shares compounds with Tb MetRS inh. Jurkat cells viability, ATP luminescence. inhibition, % at 8.3 µM. 1,400 compounds, 12% hits. AID 624413, 2012; in the data active = inhibition above about 15%;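 also: 0% = vehicle and 100% = reference inhibitor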
Tb MetRS inh FP = T. brucei MetRS inhibitors, orthogonal assay for T. brucei MetRS inhibitor project, biochemical, fluorescence polarization | purified T. brucei MetRS | inhibition, % at 11.9 µM | 1,400 compounds, 44% hits | shares compounds with Tb MetRS inh; in the data active = inhibition above about 17%;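 also: 0% = vehicle wells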
Starred values were filed as active, the others as inactive; · = not tested or not shown.

SMILES	PDI turbidity	Tb MetRS inh	ERp5 inh	TbMetRS confirm	Jurkat cytotox	Tb MetRS inh FP
COC(=O)[C@H](Cc1c[nH]c2ccccc12)NC(=O)NCc1ccc(OC)cc1	7	6.6*	-2	15*	-4	4
Nc1cc2nc[nH]c2cc1N	4	6.3*	10	10*	-7	4
CC(C)CC(C)NNC(=O)c1cc2ccccc2[nH]1 (configuration not stated)	-9	0	·	·	·	·
Cc1noc(C)c1NC(=O)Nc1ccc2c(c1)CC(=O)N([C@H](C)CO)C[C@H](C)[C@@H](CN(C)S(=O)(=O)c1ccc(F)cc1)O2	·	·	-20	·	·	·
C[C@@H]1CN([C@@H](C)CO)C(=O)c2cc(NC(=O)CCC(F)(F)F)ccc2O[C@@H](C)CCCCO[C@H]1CN(C)C(=O)NC1CCCCC1	·	·	8	·	·	·
COc1ccccc1NC(=O)N[C@@H]1CC[C@H](CCn2cc(-c3ccccc3OC)nn2)O[C@@H]1CO	·	·	1	·	·	·
O=C(C[C@H]1CC[C@@H]2[C@H](COC[C@H](O)CN2C(=O)Nc2cc(Cl)cc(Cl)c2)O1)NCC1CCCCC1	·	·	-1	·	·	·
CCCNc1ncnc2nc[nH]c12	3	0	3	·	·	·
CN1C(=O)c2cc(NC(=O)C3CC3)ccc2OC[C@@H]2O[C@H](CC(=O)NC3CCC3)CC[C@@H]21	·	·	-1	·	·	·
O=C(Cn1c(=O)oc2cc(S(=O)(=O)N3CCCC3)ccc21)Nc1cccc(C(F)(F)F)c1	-6	1	·	·	·	·
Cc1ccc(NC(=O)CN2CCOCC2)cc1	-5	1	-1	·	·	·
NS(=O)(=O)c1ccc(CCNC(=O)Nc2ccc(Cl)c(Cl)c2)cc1	-13	15*	·	23*	18*	19*
Cc1ccc(SCCC(=O)N/N=C/c2ccccc2O)cc1	-6	18*	·	80*	13	51*
CN(C)C(=O)[C@H]1[C@H](CO)[C@H]2Cn3c(ccc(-c4cccnc4)c3=O)[C@@H]1N2C(=O)NC1CCCC1	·	·	2	·	·	·
COCC(=O)N(C)C[C@@H]1Oc2cc(C#CC(C)(C)O)ccc2S(=O)(=O)N([C@H](C)CO)C[C@H]1C	·	·	-37	·	·	·
CCO[C@@H]1OC(C(=O)NCc2ccccc2)=C[C@H](c2csc3ccccc23)[C@H]1CCCO	2	0	17	·	·	·
CN(C)C(CNc1ncnc2sccc12)c1ccccc1 (configuration not stated)	-4	8.0*	0	1	-4	-1
COc1ccccc1-c1ccc([C@H]2[C@@H](CO)N(C(=O)C3CCCC3)[C@H]2C#N)cc1	·	·	-2	·	·	·
O=C(NCCc1ccncc1)Nc1ccc(F)cc1	8	-1	1	·	·	·
COc1ccc(CCC(=O)Nc2c(-c3ccc(N(C)C)cc3)[nH][nH]c2=O)cc1	·	14*	6	3	2	-1
C[C@H]1CN([C@@H](C)CO)C(=O)Cc2cc(NS(C)(=O)=O)ccc2O[C@H]1CN(C)S(=O)(=O)c1ccccc1	·	·	-13	·	·	·
COc1cccc(NC(=O)Cn2c(CCC(=O)O)ccc2-c2ccc(Cl)cc2)c1	-4	0	2	·	·	·
O=C(CSc1nnc2c(n1)[nH]c1ccc(F)cc12)NCc1ccc(F)cc1	5	17*	2	71*	5	49*
CCCN1C[C@@H](C)[C@@H](OC)CN(C)C(=O)c2cc(NC(=O)c3ccc(F)cc3)ccc2OC[C@@H]1C	·	·	5	·	·	·
O=S(=O)(NCc1ccc(Cl)cc1Cl)c1ccc(N2CCOCC2)nc1	8	6.9*	0	14*	-3	3
SMILES	PDI turbidity	Tb MetRS inh	ERp5 inh	TbMetRS confirm	Jurkat cytotox	Tb MetRS inh FP
Cc1ccc2[nH]cc(S(=O)(=O)c3ccc(F)cc3)c(=O)c2c1	10	29*	3	41*	0	16
Cc1nc(NCCC(C)C)c2nnn(Cc3ccccc3)c2n1	-3	7.3*	-1	2	2	9
Oc1c(C=Nc2ccccc2)sc(=S)n1Cc1ccccc1	0	0	3	·	·	·
Oc1ccc2ccccc2c1CNc1cnc2ccccc2c1	12	0	·	·	·	·
COC(=O)C1=C(N)Oc2cc(C)n(Cc3cccnc3)c(=O)c2C1c1cc(OC)ccc1OC (configuration not stated)	21	40*	·	6.1*	2	4
COc1cccc(S(=O)(=O)Nc2ccc3c(c2)[C@H]2C[C@H](CC(=O)NCc4ccccc4F)O[C@H](CO)[C@H]2O3)c1	·	·	-1	·	·	·
C[C@@H]1CN([C@H](C)CO)C(=O)c2cc(C#CCN(C)C)cnc2O[C@@H]1CN(C)Cc1ccc(C(=O)O)cc1	·	·	0	·	·	·
CCO[C@@H]1OC(C(=O)NCc2nc3ccccc3[nH]2)=C[C@H](c2ccccc2)[C@H]1CCCO	6	8.6*	3	38*	-1	20*
O=C(c1ccccc1)c1ccc(-n2ccnc2)c([N+](=O)[O-])c1	4	4	1	·	·	·
O=[N+]([O-])c1ccc(O)c(/C=N/Nc2nc3ccccc3[nH]2)c1	16	9.5*	4	14*	98*	15
COCCN(C(=O)c1csnn1)C(C(=O)NC1CCCCC1)c1ccc(Cl)cc1 (configuration not stated)	4	9.2*	3	2	-2	-2
CCCC(=O)Nc1ccc2c(c1)C(=O)N(C)C[C@H](OC)[C@@H](C)CN(C(=O)c1ccccc1F)[C@H](C)CO2	·	·	2	·	·	·
COc1ccc(S(=O)(=O)Nc2ccc3c(c2)C(=O)N([C@@H](C)CO)C[C@@H](C)[C@@H](CN(C)C(=O)C2CCCCC2)OCCCC[C@H](C)O3)cc1	·	·	-5	·	·	·
O=S(=O)(Nc1nccs1)c1ccc(NCc2cc(Br)cc(Br)c2O)cc1	-4	36*	10	68*	-9	24*
O=C(NCCc1ccncc1)Nc1ccc(Cl)cc1	-1	6.2*	·	14*	-1	0
COc1cc(C2Nc3ccccc3C(=O)N2c2ccccc2OC)ccc1O (configuration not stated)	17	0	·	·	·	·
COC(=O)C1=C(N)Oc2cc(C)n(Cc3cccnc3)c(=O)c2C1c1cccc(OC)c1OC (configuration not stated)	3	-1	·	·	·	·
Cc1noc(C)c1NC(=O)Nc1ccc2c(c1)C(=O)N([C@H](C)CO)C[C@H](C)[C@H](CN(C)C(=O)Nc1ccc(F)cc1)OCCCC[C@H](C)O2	·	·	-2	·	·	·
COc1ccc(NC(=O)CN2CCCCC2)cc1S(=O)(=O)N1CCCCC1	-1	0	-7	·	·	·
N#C[C@@H]1[C@@H](c2ccc(C3=CCCCC3)cc2)[C@@H](CO)N1C(=O)NC1CCCCC1	·	·	-2	·	·	·
O=C(CSc1nc2ccccc2[nH]1)Nc1cc(C(F)(F)F)ccc1N1CCOCC1	-7	0	·	·	·	·
C[C@H](CO)N1C[C@H](C)[C@@H](CN(C)Cc2ccc(Oc3ccccc3)cc2)Oc2c(NC(=O)Nc3ccccc3)cccc2C1=O	·	·	2	·	·	·

Bioassay records: PubChem BioAssay, several laboratories
